Data on 24 molecules can be found in ChEMBL document CHEMBL2346497, “Synthesis of novel cognition enhancers with pyrazolo[5,1-c][1,2,4]benzotriazine core acting at γ-aminobutyric acid type A (GABA(A)) receptor” (Bioorg Med Chem, 2013).

Each structure is given as a SMILES string. Calls of active or inactive are those of the source. No cut-off for these calls is given here.

Data set [1] can be described thus: Displacement of [3H]Ro15-1788 from GABA-A receptor benzodiazepine binding site in bovine cerebral cortex membranes after 1 hr. Type of data set: cell membranes, Bos taurus, Membrane. On the technique in general: In a radioligand displacement assay an active substance lowers the binding of a labelled ligand.
Data set [2] relates to Mus musculus. Nature of the data set: Anxiolytic activity in CD1 albino mouse assessed as increase in time spent in illuminated side at 30 mg/kg, po administered 30 mins prior to testing measured for 5 mins by light-dark box test. Type of data set: functional, organism-based. Also on record: dose 30 mg/kg. The gist of the method: (§1)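 Light/dark box: two equal acrylic compartments, one lit by a 60 W lamp, joined by a floor-level opening. Male CD-1 mice were dosed po in 1% CMC 30 min before the test, then placed in the centre of the lit side facing away from the dark side. Over 5 min, transfers and time in the light side were recorded, n = 8 mice per group.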

Data set [3] has as its system Mus musculus. The experiment in a line: Anticonvulsant activity in CD1 albino mouse assessed as protection against pentylenetetrazole-induced convulsions at 10 mg/kg, po administered 30 mins prior to pentylenetetrazole challenge measured over 30 mins (reference value: 7.1%). The data set is classed as functional.
In data set [4] the test system is Rattus norvegicus. The experiment in a line: Procognitive effect in Harlan Wistar rat assessed as decrease in exploring time of unfamiliar rat during social investigatory behaviour at 10 to 100 mg/kg, po administered 30 mins prior to testing measured for 5 mins by social learning test relative to control. The data set is classed as functional, organism-based.
Data set [5] has as its system Mus musculus. The experiment in a line: Antiamnesic activity in CD1 albino mouse assessed as reversal of scopolamine-induced amnesia at 1 mg/kg, po administered 30 mins prior to scopolamine challenge measured after 24 hrs by passive avoidance test. Type of data set: functional, organism-based. Also on record: dose 1 mg/kg. In outline: (§2)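 Step-through passive avoidance in male CD-1 mice (22–24 g). Test drugs were given po, suspended in 1% carboxymethylcellulose at 10 ml/kg, 30 min before the training session. For the antiamnesic arm, scopolamine 1.5 mg/kg was injected immediately after punishment. Retention latency was compared with CMC-treated controls, n = 10–12 mice per group.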

Data set [6] relates to Mus musculus. The experiment in a line: Neurotoxicity in CD1 albino mouse assessed as decrease in number of falls from rotating rod at 30 mg/kg, po by rota-rod test relative to control. Also noted: dose 30 mg/kg, route oral. The conditions noted are these: in vivo, TDE = time-dependent effect. Type of data set: toxicity, organism-based. The gist of the method:
(§3)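 Motor coordination was tested on a rota-rod turning at 24 rpm in male CD-1 mice dosed po in 1% CMC. Falls within 30 s were counted at a pretest and at 15, 30, 45 and 60 min after dosing. Each value is the mean of five mice, compared with CMC-treated controls.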
A general note: The rotarod test checks motor coordination on a turning rod.

Data set [7] concerns Mus musculus. The experiment in a line: Cognitive enhancing effect in CD1 albino mouse assessed as increase in retention latency at 1 to 100 mg/kg, po administered 30 mins prior to testing measured after 24 hrs by passive avoidance test relative to control. The data set is classed as functional, organism-based. The gist of the method:
as §2

For data set [8], the system named is Rattus norvegicus. The experiment in a line: Procognitive effect in Harlan Wistar rat assessed as exploring time of familiar rat during social investigatory behaviour at 30 mg/kg, po administered 30 mins prior to testing measured for 5 mins by social learning test (reference value: 27.6 secs). The data set is classed as functional.
In data set [9] the test system is Rattus norvegicus. Nature of the data set: Procognitive effect in Harlan Wistar rat assessed as exploring time of familiar rat during social investigatory behaviour at 10 mg/kg, po administered 30 mins prior to testing measured for 5 mins by social learning test (reference value: 27.6 secs). The data set is classed as functional.
Data set [10] relates to Rattus norvegicus. The experiment in a line: Procognitive effect in Harlan Wistar rat assessed as exploring time of familiar rat during social investigatory behaviour at 100 mg/kg, po administered 30 mins prior to testing measured for 5 mins by social learning test (reference value: 27.6 secs). Type of data set: functional.
The species named for another data set is Bos taurus. The experiment in a line: Displacement of [3H]Ro15-1788 from GABA-A receptor benzodiazepine binding site in bovine cerebral cortex membranes at 10 uM after 1 hr. Type of data set: cell membranes. As to conditions: Membrane.
Data set [11] concerns Mus musculus. The experiment in a line: Cognitive enhancing effect in CD1 albino mouse assessed as increase in retention latency at 1 to 10 mg/kg, po administered 30 mins prior to testing measured after 24 hrs by passive avoidance test relative to control. Type of data set: functional, organism-based. The gist of the method: as §2
Data set [12] deals with Rattus norvegicus. Nature of the data set: Procognitive effect in Harlan Wistar rat assessed as decrease in exploring time of unfamiliar rat during social investigatory behaviour at 10 mg/kg, po administered 30 mins prior to testing measured for 5 mins by social learning test relative to control. The data set is classed as functional, organism-based. Also noted: dose 10 mg/kg.

Data set [13] deals with Mus musculus. Nature of the data set: Anxiolytic activity in CD1 albino mouse assessed as increase in time spent in illuminated side at 10 to 30 mg/kg, po administered 30 mins prior to testing measured for 5 mins by light-dark box test. The data set is classed as functional, organism-based. In outline:
as §1

Data set [14] concerns Mus musculus. Nature of the data set: Cognitive enhancing effect in CD1 albino mouse assessed as increase in retention latency at 1 to 30 mg/kg, po administered 30 mins prior to testing measured after 24 hrs by passive avoidance test relative to control. The data set is classed as functional, organism-based. The gist of the method: as §2
Data set [15] relates to Rattus norvegicus. The experiment in a line: Procognitive effect in Harlan Wistar rat assessed as decrease in exploring time of unfamiliar rat during social investigatory behaviour at 30 mg/kg, po administered 30 mins prior to testing measured for 5 mins by social learning test relative to control. Type of data set: functional, organism-based. Also noted: dose 30 mg/kg.

Data set [16] has as its system Mus musculus. The experiment in a line: Antiamnesic activity in CD1 albino mouse assessed as reversal of scopolamine-induced amnesia at 3 mg/kg, po administered 30 mins prior to scopolamine challenge measured after 24 hrs by passive avoidance test. The data set is classed as functional, organism-based. Also noted: dose 3 mg/kg.
Data set [17] has as its system Mus musculus. Nature of the data set: Cognitive enhancing effect in CD1 albino mouse assessed as increase in retention latency at 3 to 30 mg/kg, po administered 30 mins prior to testing measured after 24 hrs by passive avoidance test relative to control. The data set is classed as functional, organism-based. In outline:
as §2

Data set [18] relates to Mus musculus. Nature of the data set: Anxiolytic activity in CD1 albino mouse assessed as increase in time spent in illuminated side at 10 mg/kg, po administered 30 mins prior to testing measured for 5 mins by light-dark box test. The data set is classed as functional, organism-based. Also noted: dose 10 mg/kg. In outline:
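Male CD-1 mice (22–24 g) were dosed po at 10 ml/kg with drug suspended in 1% carboxymethylcellulose, 30 min before the test. Each mouse was placed in the centre of the lit compartment of a two-compartment light/dark box, facing away from the dark side, and explored for 5 min. Transfers and time in the light side were recorded. Values are means of eight mice, analysed by ANOVA with Scheffé post-hoc.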

Data set [19] deals with Mus musculus. Nature of the data set: Anxiolytic activity in CD1 albino mouse assessed as increase in time spent in illuminated side at 10 mg/kg, po administered 30 mins prior to testing measured for 5 mins by light-dark box test in presence of flumazenil. Also noted: dose 10 mg/kg. Type of data set: functional, organism-based. The gist of the method: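 This is the mouse light/dark box (male CD-1, 22–24 g) with flumazenil added at 100 mg/kg po. Drugs were suspended in 1% CMC and given po at 10 ml/kg, 30 min before testing. Mice started in the centre of the lit side and explored for 5 min. Transfers and time in the light side were scored. Values are means of eight mice, compared with flumazenil-treated mice.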

Data set [20] relates to Mus musculus. The experiment in a line: Neurotoxicity in CD1 albino mouse assessed as decrease in number of falls from rotating rod at 10 mg/kg, po by rota-rod test relative to control. Type of data set: toxicity, organism-based. Also on record: dose 10 mg/kg, route oral. The conditions noted are these: in vivo, TDE = time-dependent effect. The gist of the method:
as §3

Molecule `Cc1cnn2c1n[n+]([O-])c1ccc(OCc3ccnc(Cl)c3)cc12` gave an inhibition constant (Ki) in data set [1] of 7.49 nM.
As to `[O-][n+]1nc2c(I)cnn2c2cc(OCc3cccs3)ccc21`, the result in the data set on Mus musculus [2], in the data set with Mus musculus [5] and with Mus musculus [7] was Active. For the same molecule, the Activity in the data set with Mus musculus [3] is recorded as 0%; in the data set with Mus musculus [6] it was “tde”. The result with Rattus norvegicus [4] was inactive. The Time stood at 42.3 s in the data set with Rattus norvegicus [8], 32.5 s in the data set on Rattus norvegicus [9] and 41.9 s in the data set with Rattus norvegicus [10].
In data set [1], `NC(=O)c1cnn2c1n[n+]([O-])c1ccc(OCc3ccccc3)cc12` gave a Ki of 324 nM.
With `[O-][n+]1nc2c(I)cnn2c2cc(NCc3ccco3)ccc21`, the Ki in data set [1] stood at 0.23 nM.
`NC(=O)c1cnn2c1n[n+]([O-])c1ccc(OCc3ccncc3)cc12` returned a Ki in data set [1] of 1200 nM.
Still for that read-out and setting: the figure for `Cc1cnn2c1n[n+]([O-])c1ccc(OCc3ccco3)cc12` is 30.9 nM.
Regarding `Cn1ncnc1-c1cnn2c1n[n+]([O-])c1ccc(OCc3ccccc3)cc12`, the inhibition in the data set filed under Bos taurus was found to be 46%.
Take `Cc1cnn2c1nnc1ccc(Cl)cc12`: the Ki in [1] came to 400 nM.
Same read-out and setting: with `[O-][n+]1nc2c(I)cnn2c2cc(NCc3ccccn3)ccc21` the figure was 0.72 nM.
Regarding `[O-][n+]1nc2c(-c3ncn[nH]3)cnn2c2cc(OCc3ccccc3)ccc21`, the result in the data set on Mus musculus [11], with Mus musculus [5] and in the data set on Mus musculus [13] was Active. For the same molecule, the values for the Activity in the data set with Mus musculus [3] and with Mus musculus [6] were 0% and “tde”, respectively. The outcome in the data set with Rattus norvegicus [12] was inactive. The molecule further had a Ki in [1] of 325 nM. Also, the Time in the data set with Rattus norvegicus [9] is 40.3 s.
As to `[O-][n+]1nc2c(-c3ncn[nH]3)cnn2c2cc(OCc3ccncc3)ccc21`, in data set [1], the Ki worked out at 168 nM.
Same read-out and setting: the figure for `Cc1cnn2c1n[n+]([O-])c1ccc(Cl)cc12` is 315 nM; for `CN(C)/C=N/C(=O)c1cnn2c1n[n+]([O-])c1ccc(OCc3ccncc3)cc12` it is 515 nM; for `NC(=O)c1cnn2c1n[n+]([O-])c1ccc(OCc3cccs3)cc12` it is 960 nM.
On to `Cc1noc(-c2cnn3c2n[n+]([O-])c2ccc(OCc4ccccc4)cc23)n1`, for which the results for the Activity in the data set on Mus musculus [3] and in the data set with Mus musculus [6] were 10% and “tde”, respectively. Further, the result with Rattus norvegicus [12] was inactive. The Ki in data set [1] is 70.7 nM. Also, the outcome in the data set on Mus musculus [5], with Mus musculus [14] and in the data set with Mus musculus [13] was Active. In the data set with Rattus norvegicus [9], the Time turned out to be 43.1 s.
`CN(C)/C=N/C(=O)c1cnn2c1n[n+]([O-])c1ccc(OCc3cccs3)cc12` showed a Ki in [1] of 620 nM.
For the molecule `NC(=O)CN1CCCC1=O` [PIRACETAM], in the data set on Rattus norvegicus [15], the outcome was inactive. The Time in the data set on Rattus norvegicus [8] turned out to be 46.3 s.
`Cc1noc(-c2cnn3c2n[n+]([O-])c2ccc(OCc4cccs4)cc23)n1`: the Ki in [1] was found to be 1620 nM.
With `[O-][n+]1ccc(COc2ccc3c(c2)n2ncc(I)c2n[n+]3[O-])cc1`, the Ki in data set [1] turned out to be 20.4 nM.
`CN(C)/C=N/C(=O)c1cnn2c1n[n+]([O-])c1ccc(OCc3ccccc3)cc12` registered a Ki in [1] of 86.6 nM. This Ki is about 4.2-fold higher than that of the molecule before.
Consider `Cc1noc(-c2cnn3c2n[n+]([O-])c2ccc(OCc4ccncc4)cc23)n1`, for which the Activity in the data set on Mus musculus [3] is 10%; in the data set with Mus musculus [6] it was “tde”. Moreover, in the data set with Rattus norvegicus [12], the outcome was inactive. Further, the Ki in data set [1] was 453 nM. The result in the data set with Mus musculus [16], in the data set with Mus musculus [13] and in the data set with Mus musculus [17] was Active. The Time in the data set with Rattus norvegicus [9] stood at 44.6 s.
Turning to `[O-][n+]1nc2c(I)cnn2c2cc(NCc3ccncc3)ccc21`, in data set [1], the Ki stood at 0.33 nM.
For `CN1C(=O)CN=C(c2ccccc2)c2cc(Cl)ccc21` [DIAZEPAM], the outcome with Mus musculus [18] was Active. Further, the Activity in the data set with Mus musculus [3] is recorded as 100%; in the data set on Mus musculus [20] it was “tde”. The outcome in the data set with Mus musculus [19] was inactive.
As to `Cn1cnc(-c2cnn3c2n[n+]([O-])c2ccc(OCc4ccccc4)cc23)n1`, the inhibition in the data set listed under Bos taurus came to 50%.

By Ki is commonly meant the equilibrium dissociation constant of an inhibitor or competing ligand from its target. One may read the inhibition as the percentage by which the read-out fell short of the control.
